Series [1] is described as follows: Solubility of the compound in DMSO. It counts as physicochemical.
Series [2] can be described thus: Induction of human HSC proliferation after 4 days by luminescent cell viability assay. Type of series: functional. In short, it runs like this: (§1)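 Sixth-passage HSCs (kept as neurospheres in DMEM/F12 with bFGF, EGF, B27) plated at 1×10^3 cells/well in basic medium, left 24 h, then given serial dilutions for 4 days. DMSO as negative control, bFGF as positive control. Read-out by CellTiter-Glo: reagent added to the cells, 10 min at ambient temperature, then luminescence read. Values relative to DMSO (100%). At least triplicate, repeated three times, mean ± SD.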

For series [3], the species on record is Homo sapiens. The series can be described thus: Induction of human HSC proliferation under serum free condition after 4 days by cell counting and luminescent cell viability assay. Type of series: functional. In short, it runs like this:
(§2)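 HSCs kept serum-free without bFGF, seeded at 1×10^3 cells/well, then given a range of concentrations for 2, 4 and 6 days. Read at each time point by phase-contrast imaging, cell counting (three pictures per group, haemocytometer) and CellTiter-Glo luminescence. DMSO as negative control, bFGF as positive control. Mean ± SD.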

Series [4] is described as follows: Cytotoxicity against human HSC after 4 days at 100 uM by luminescent cell viability assay. Conditions: 96 h. An outline of the steps: as §1
For series [5], the species on record is Homo sapiens. In words: Induction of human HSC proliferation under serum free condition at 5 to 40 uM by cell counting and luminescent cell viability assay. Type of series: functional. The conditions noted are these: TDE = time-dependent effect. In short, it runs like this:
as §2

The nature of series [6]: Induction of human HSC proliferation assessed as population doubling time at 41.6 uM by cell counting and luminescent cell viability assay (reference value: 73.6 hrs). Type of series: functional.
The nature of series [7]: Cytotoxicity against human HSC assessed as morphological changes 13.8 to 40.2 uM up to 6 days by phase contrast microscopy. Conditions: 144 h. An outline of the steps: (§3)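 Phase-contrast microscope images of HSCs treated with various concentrations, DMSO or bFGF, taken at 2, 4 and 6 days. Scored by morphology, including signs of differentiation such as axonal growth or adipose drop appearance.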

The nature of series [8]: Cytotoxicity against human HSC assessed as axonal growth or adipose drop appearance 13.8 to 40.2 uM up to 6 days by phase contrast microscopy. The conditions noted are these: 144 h. An outline of the steps: as §3
The species entered for series [9] is Homo sapiens. The series can be described thus: Induction of human PSC proliferation after 4 days by luminescent cell viability assay. Type of series: functional. An outline of the steps:
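Sixth-passage PSCs (expanded in DMEM/F12, 7.33 mM glucose, with 10% FBS and 20 ng/mL bFGF) plated at 1×10^3 cells/well in basic medium, left 24 h, then treated for 4 days. DMSO as negative control. Viability read by CellTiter-Glo luminescence after 10 min at ambient temperature. At least triplicate, repeated three times, mean ± SD.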

The species entered for series [10] is Homo sapiens. In words: Induction of human CSC proliferation after 4 days by luminescent cell viability assay. Type of series: functional. In short, it runs like this:
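Third-passage CSCs (maintained in IMDM with 10% FBS and 2-mercaptoethanol) plated at 1×10^3 cells/well in basic medium, left 24 h, then treated for 4 days. DMSO as negative control. Viability read by CellTiter-Glo luminescence after 10 min at ambient temperature. At least triplicate, repeated three times, mean ± SD.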

For series [11], the species on record is Homo sapiens. The series can be described thus: Induction of human HSC proliferation assessed as fold increase after 6 days by direct phase contrast microscopy. Type of series: functional. An outline of the steps: as §2
Series [12] in a line: Inhibition of human HSC proliferation after 4 days by luminescent cell viability assay. Conditions: 96 h. An outline of the steps: as §1
The mark [13] stands for this setting: Homo sapiens, 96 h, read-out: EC50.

The structures appear in SMILES notation. Calls of active or inactive are those of the source. The rule behind the calls is not given here.

With `CNNC(=S)Nc1ccc(-c2nnc(S)o2)cc1`, the solubility entry in series [1] is “soluble”.

Take `S=C(NNCc1ccccc1)Nc1ccc(-c2nnc(S)o2)cc1`: the EC50 (commonly the concentration giving half of the maximal effect) in series [2] is given as “Not Active”. Moreover, the solubility result in [1] is “soluble”.

In the case of `NNC(=S)Nc1ccc(-c2nnc(S)o2)cc1` [STEMAZOLE], the Activity result in the series listed under Homo sapiens [3] was “Dose-dependent effect”; in [4], “Non-toxic”; in the series listed under Homo sapiens [5], “tde”; in series [7], “Non-toxic”; in series [8], “Non-toxic”. In series [2] (setting [13]), the EC50 came out at 7.5 µM. The solubility result in series [1] is recorded as “soluble”. Also, the Time in series [6] is 48.5 h. The outcome in the series listed under Homo sapiens [9] and in the series listed under Homo sapiens [10] was Active. For the same compound, the fold change (FC) in the series listed under Homo sapiens [11] turned out to be 3.

For the compound `S=C(NNc1ccccc1)Nc1ccc(-c2nnc(S)o2)cc1`, the concentration for half-maximal inhibition (IC50) – broadly, the concentration needed to halve the response being measured – in series [12] was 8.3 µM. Also, the solubility result in series [1] is listed as “soluble”.

`COc1ccc(NNC(=S)Nc2ccc(-c3nnc(S)o3)cc2)cc1` had an IC50 in series [12] of 42.7 µM. The solubility result in [1] is “soluble”.

With `NNC(=S)Nc1ccc(-c2nnc(S)o2)cc1Br`, in series [4], the Activity result is given as “Toxic”. The EC50 in series [2] (setting [13]) stood at 10 µM. Further, in series [1], the solubility entry was “soluble”.

The compound `S=C(NNc1ccc(Cl)cc1)Nc1ccc(-c2nnc(S)o2)cc1` showed an IC50 in series [12] of 3.2 µM. In series [1], the solubility result was “soluble”.

The record behind these values is ChEMBL document CHEMBL1795270, “Synthesis and biological evaluation of a novel human stem/progenitor cells proliferation activator: 4-(4-(5-mercapto-1,3,4-oxadiazol-2-yl)phenyl) thiosemicarbazide (Stemazole)” (Eur J Med Chem, 2011).
